Calls of active or inactive are those of the source. The rule behind the calls is not given here.
Legend:
[1] = target: T1, Pteridine reductase, putative (Trypanosoma brucei) (UniProt Q581W1); assay: Inhibition of Trypanosoma brucei pteridine reductase 1 at 100 uM
T1 sequence (whole entry): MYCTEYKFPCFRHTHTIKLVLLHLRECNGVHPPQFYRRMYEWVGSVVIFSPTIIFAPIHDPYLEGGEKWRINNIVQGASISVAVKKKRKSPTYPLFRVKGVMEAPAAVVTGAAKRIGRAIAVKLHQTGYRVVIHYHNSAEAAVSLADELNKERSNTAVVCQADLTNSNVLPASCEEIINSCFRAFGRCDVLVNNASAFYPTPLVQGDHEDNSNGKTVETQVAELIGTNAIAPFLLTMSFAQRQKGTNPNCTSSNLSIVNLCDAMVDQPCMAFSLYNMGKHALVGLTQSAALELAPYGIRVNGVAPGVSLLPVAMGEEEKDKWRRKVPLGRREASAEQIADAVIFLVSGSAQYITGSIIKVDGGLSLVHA
Outline: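 TbPTR1 activity followed by cytochrome c reduction coupled to enzymatic tetrahydrobiopterin production: 20 mM sodium citrate, 1 mM EDTA, H2B (0.35 μM), cytc (81 μM), NADPH (100 μM), pH 6.0. Absorbance at 550 nm read within the linear phase. Fragment hits tested once at 100 μM as percent inhibition.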

[2] = target: T2, Pteridine reductase, putative (Trypanosoma brucei, UniProt Q581W1); assay: Apparent inhibition of Trypanosoma brucei pteridine reductase 1-mediated reduction of cytochrome c; conditions: read-out: Ki(app)
T2 sequence (Q581W1 whole entry): T1 sequence (whole entry)
Outline: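 TbPTR1 activity read through cytochrome c reduction coupled to enzymatic H4B formation. Absorbance at 550 nm read within the linear phase. Kiapp derived by fitting a modified Morrison equation.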

[3] = target: Bifunctional dihydrofolate reductase-thymidylate synthase (Trypanosoma brucei brucei) (UniProt Q27783); assay: Inhibition of Trypanosoma brucei DHFR-mediated reduction of cytochrome c at upto 30 uM
Sequence of Bifunctional dihydrofolate reductase-thymidylate synthase (Trypanosoma brucei brucei) (Q27783 whole entry, looked up): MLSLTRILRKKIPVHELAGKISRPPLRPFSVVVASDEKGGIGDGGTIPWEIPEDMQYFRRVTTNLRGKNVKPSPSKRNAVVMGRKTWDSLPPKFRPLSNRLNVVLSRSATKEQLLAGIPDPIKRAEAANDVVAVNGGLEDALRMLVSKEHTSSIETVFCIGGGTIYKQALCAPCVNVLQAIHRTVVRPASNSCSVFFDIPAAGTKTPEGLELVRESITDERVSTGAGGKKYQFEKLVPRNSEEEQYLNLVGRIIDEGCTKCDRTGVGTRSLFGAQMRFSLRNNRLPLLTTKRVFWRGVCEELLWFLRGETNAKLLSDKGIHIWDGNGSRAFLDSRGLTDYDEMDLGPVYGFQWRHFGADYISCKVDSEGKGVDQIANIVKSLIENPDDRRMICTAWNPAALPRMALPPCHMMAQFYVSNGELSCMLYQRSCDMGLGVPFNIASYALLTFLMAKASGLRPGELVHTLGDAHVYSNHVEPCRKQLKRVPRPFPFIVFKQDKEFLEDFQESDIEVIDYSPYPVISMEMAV
Outline: (§1)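 DHFR (T. brucei or human) activity followed by cytochrome c reduction coupled to enzymatic tetrahydrofolate production: 20 mM sodium citrate, 1 mM EDTA, H2F (4.4 μM), cytc (81 μM), NADPH (100 μM), pH 7.4. Absorbance at 550 nm read within the linear phase. Compounds tested up to 30 μM if PTR1 Kiapp below 1 μM, otherwise up to 500 μM.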

[4] = target: T3, Dihydrofolate reductase (Homo sapiens) (UniProt P00374); assay: Inhibition of human DHFR-mediated reduction of cytochrome c at upto 30 uM; outline: as §1
T3 sequence (whole entry): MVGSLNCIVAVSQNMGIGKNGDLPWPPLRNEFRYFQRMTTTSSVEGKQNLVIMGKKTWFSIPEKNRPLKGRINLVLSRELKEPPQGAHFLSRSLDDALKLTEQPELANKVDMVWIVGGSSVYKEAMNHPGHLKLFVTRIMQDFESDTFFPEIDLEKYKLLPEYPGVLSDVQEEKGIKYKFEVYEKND

[5] = target: Bifunctional dihydrofolate reductase-thymidylate synthase (Trypanosoma brucei brucei) (UniProt Q27783); assay: Inhibition of Trypanosoma brucei DHFR-mediated reduction of cytochrome c at upto 500 uM; outline: as §1
[6] = target: T3, Dihydrofolate reductase (Homo sapiens); assay: Inhibition of human DHFR-mediated reduction of cytochrome c at upto 500 uM; outline: as §1
Trypanosoma brucei = assay: Antitrypanosomal activity against Trypanosoma brucei by cell culture assay; type: functional, organism-based
[7] = Distribution coefficient, log D of the compound; type: physicochemical; conditions: octanol/water

| SMILES | inhibition [1] [%] | other results |
| --- | --- | --- |
| COc1ccccc1-c1nnc(N)[nH]1 | 19.8 | – |
| Nc1nc(-c2ccc(Br)cc2)n[nH]1 | -0.8 | – |
| CC(C)CSc1n[nH]c(N)n1 | 0.9 | – |
| Cc1ccc(-c2n[nH]c(N)n2)cc1 | 20.2 | – |
| Nc1nc(-c2ccc3c(c2)CCC3)cs1 | 32.3 | – |
| Nc1nc(-c2ccc(O)cc2)cs1 | 43.2 | – |
| CCCOc1cccc2nc(N)n(Cc3ccc(Cl)c(Cl)c3)c12 | – | Ki [2]: 0.047 µM; inhibition [3]: inactive; inhibition [4]: inactive |
| Nc1nc2ccccc2n1Cc1ccc(Cl)c(Cl)c1 | – | Ki [2]: 0.4 µM; inhibition [3]: inactive; inhibition [4]: inactive |
| Cc1cccc(-c2ccc3nc(N)[nH]c3c2)c1 | – | Ki [2]: 9.8 µM; inhibition [5]: inactive; inhibition [6]: inactive |
| Nc1nc(-c2ccncc2)cs1 | 31.3 | – |
| O=C(Cc1ccccc1Cl)Nc1c[nH]c(=O)[nH]c1=O | 21 | – |
| CC(C)c1n[nH]c(N)n1 | 3.9 | – |
| CCn1c(N)nc2ccccc21 | – | Ki [2]: > 200 µM; inhibition [5]: inactive; inhibition [6]: inactive |
| O=c1[nH]c(=O)c2c(-c3ccccc3)csc2[nH]1 | 36.3 | – |
| Nc1nc(SCC(=O)NCc2ccco2)n[nH]1 | 3.3 | – |
| O=c1[nH]cc(COCc2ccccc2)c(=O)[nH]1 | 5.7 | – |
| Nc1nc(Cc2nnc(N)[nH]2)n[nH]1 | 11.4 | – |
| c1nc(NCC2CCCO2)c2nc[nH]c2n1 (centres undefined) | 25.1 | – |
| O=C(Nc1ncnc2nc[nH]c12)c1ccccc1 | 4.5 | – |
| Nc1nc(CNC(=O)c2ccccc2)n[nH]1 | 10.7 | – |
| O=c1cc(Nc2ccc(Cl)cc2)[nH]c(=O)[nH]1 | 11.8 | – |
| O=C(Nc1c[nH]c(=O)[nH]c1=O)c1ccccc1F | 7.9 | – |
| Nc1nc2cccc(Cl)c2n1Cc1ccc(Cl)c(Cl)c1 | – | Ki [2]: 0.51 µM; inhibition [3]: inactive; inhibition [4]: inactive |
| Oc1ncc(/N=C/c2ccccc2)c(O)n1 | 22.8 | – |
| Nc1nc2ccc(Cl)cc2[nH]1 | 72.3 | Ki [2]: 10.6 µM; inhibition [5]: inactive; Activity [6]: inactive |

| SMILES | inhibition [1] [%] | other results |
| --- | --- | --- |
| OCCNc1ncnc2[nH]cnc12 | 5.9 | – |
| Nc1nc2ccccc2n1CCc1ccccc1 | – | inhibition [5]: inactive; inhibition [6]: inactive |
| CNc1nc(N)c(C(=O)C(C)(C)C)s1 | 23 | – |
| Nc1nc(-c2ccccc2Cl)n[nH]1 | 9.3 | – |
| CC(C)CC(=O)Nc1c[nH]c(=O)[nH]c1=O | 5 | – |
| Cc1ccc(CNc2n[nH]c(N)n2)cc1 | 44.2 | – |
| c1ccc(CCNc2ncnc3[nH]cnc23)cc1 | 66.4 | – |
| Nc1nnc(-c2ccc(Cl)cc2Cl)[nH]1 | 18.8 | – |
| CC(Nc1c[nH]c(=O)[nH]c1=O)c1ccccc1 (centres undefined) | 17.4 | – |
| Cc1cc(C)n(-c2cc(=O)[nH]c(=O)[nH]2)n1 | -4 | – |
| Cc1[nH]c(=O)[nH]c(=O)c1Cc1ccccc1 | -0.3 | – |
| COC(=O)c1ccc2nc(N)sc2c1 | – | Ki [2]: 21.1 µM; inhibition [5]: inactive; inhibition [6]: inactive |
| Nc1nc2cccc(-c3ccccc3)c2n1Cc1ccc(Cl)c(Cl)c1 | – | Ki [2]: 0.007 µM; inhibition [3]: inactive; inhibition [4]: inactive; EC50 (Trypanosoma brucei): 10 µM; logD [7]: 3.7 |
| Nc1nc(NCc2ccc(F)cc2)n[nH]1 | 19.3 | – |
| Cc1ccc(CSc2n[nH]c(N)n2)c(C)c1 | 17.6 | – |
| N#Cc1ccc(CSc2nnc(N)s2)cc1 | 23.1 | – |
| Nc1nc2ccccc2[nH]1 | – | Ki [2]: 288 µM; inhibition [5]: inactive; inhibition [6]: inactive |
| CNc1nc(N)c(C(=O)c2ccccc2)s1 | 18.1 | – |
| Nc1nc2ccc(C(=O)N3CCCCC3)cc2s1 | 49.9 | Ki [2]: 141 µM; inhibition [5]: inactive; inhibition [6]: inactive |
| O=c1[nH]cc(/N=C/c2ccc(Br)cc2)c(=O)[nH]1 | 4.5 | – |
| Nc1nc(C2CCCCC2)n[nH]1 | 45.1 | – |
| Nc1nnc(SCC(=O)NCc2ccc3c(c2)OCO3)[nH]1 | 38.5 | – |
| Nc1nc(CCc2n[nH]c(N)n2)n[nH]1 | 6.9 | – |
| CCc1n[nH]c(N)n1 | -3.5 | – |

Reference: ChEMBL document CHEMBL1137778, “One scaffold, three binding modes: novel and selective pteridine reductase 1 inhibitors derived from fragment hits discovered by virtual screening” (J Med Chem, 2009)
